Legend:
Format in all cases: functional
HOP-62 = test: Antiproliferative activity against human HOP62 cells after 48 hrs by sulforhodamine B assay; conditions: HOP-62, 48 h
Outline: (§1)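 Cells grown in RPMI 1640 with 5% FBS and 2 mM L-glutamine, plated at 5000–40,000 cells/well and preincubated 24 h at 37 °C, 5% CO2. Five drug concentrations (10-fold or ½-log dilutions from DMSO stocks) applied for 48 h. TCA-fixed (final 10% adherent, 16% suspension), SRB-stained, A515 read. Growth versus time-zero and control wells gave GI50, TGI, LC50.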

MDA-MB-435 = test: Antiproliferative activity against human MDA-MB-435 cells after 48 hrs by sulforhodamine B assay; conditions: MDA-MB-435, 48 h; outline: as §1
TK-10 = test: Antiproliferative activity against human TK10 cells after 48 hrs by sulforhodamine B assay; conditions: TK-10, 48 h
Outline: (§2)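 Cells in RPMI 1640 with 5% FBS and 2 mM L-glutamine were seeded at 5000–40,000/well according to doubling time and preincubated 24 h at 37 °C in 5% CO2. Time-zero plates were TCA-fixed when drug was added. Five 10-fold or ½-log dilutions from DMSO stocks were added for 48 h. After SRB staining, A515 was read and GI50 derived from [(Ti−Tz)/(C−Tz)]×100 = 50.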

COLO 205 = test: Antiproliferative activity against human COLO205 cells after 48 hrs by sulforhodamine B assay; conditions: COLO 205, 48 h; outline: as §1
HT-29 = test: Antiproliferative activity against human HT-29 cells after 48 hrs by sulforhodamine B assay; conditions: HT-29, 48 h; outline: as §1
CCRF-CEM = test: Antiproliferative activity against human CCRF-CEM cells after 48 hrs by sulforhodamine B assay; outline: as §1
[1] = Antiproliferative activity against human Hs 578T cells after 48 hrs by sulforhodamine B assay; outline: as §1
NCI-H522 = test: Antiproliferative activity against human NCI-H522 cells after 48 hrs by sulforhodamine B assay; conditions: NCI-H522, 48 h; outline: as §1
SK-MEL-28 = test: Antiproliferative activity against human SK-MEL-28 cells after 48 hrs by sulforhodamine B assay; conditions: SK-MEL-28, 48 h; outline: as §1
UACC-62 = test: Antiproliferative activity against human UACC62 cells after 48 hrs by sulforhodamine B assay; conditions: UACC-62, 48 h; outline: as §2
MOLT-4 = test: Antiproliferative activity against human MOLT4 cells after 48 hrs by sulforhodamine B assay; conditions: MOLT-4, 48 h; outline: as §1
KM12 = test: Antiproliferative activity against human KM12 cells after 48 hrs by sulforhodamine B assay; conditions: KM12, 48 h; outline: as §1
SF-539 = test: Antiproliferative activity against human SF539 cells after 48 hrs by sulforhodamine B assay; conditions: SF-539, 48 h; outline: as §1
SN12C = test: Antiproliferative activity against human SN12C cells after 48 hrs by sulforhodamine B assay; outline: as §1
RXF 393 = test: Antiproliferative activity against human RXF393 cells after 48 hrs by sulforhodamine B assay; conditions: RXF 393, 48 h; outline: as §1
HCT-116 = test: Antiproliferative activity against human HCT116 cells after 48 hrs by sulforhodamine B assay; conditions: HCT-116, 48 h; outline: as §1
NCI/ADR-RES = test: Antiproliferative activity against human NCI/ADR-RES cells after 48 hrs by sulforhodamine B assay; outline: as §1
ACHN = test: Antiproliferative activity against human ACHN cells after 48 hrs by sulforhodamine B assay; outline: as §1
RPMI-8226 = test: Antiproliferative activity against human RPMI8226 cells after 48 hrs by sulforhodamine B assay; conditions: RPMI-8226, 48 h, read-out: pLC50 (the source's name) (converted); outline: as §1
T47D = test: Antiproliferative activity against human T47D cells after 48 hrs by sulforhodamine B assay; outline: as §2
LOX IMVI = test: Antiproliferative activity against human LOXIMVI cells after 48 hrs by sulforhodamine B assay; outline: as §1
SF-268 = test: Antiproliferative activity against human SF268 cells after 48 hrs by sulforhodamine B assay; conditions: SF-268, 48 h; outline: as §1
UO-31 = test: Antiproliferative activity against human UO31 cells after 48 hrs by sulforhodamine B assay; conditions: UO-31, 48 h; outline: as §2
NCI-H23 = test: Antiproliferative activity against human NCI-H23 cells after 48 hrs by sulforhodamine B assay; conditions: NCI-H23, 48 h; outline: as §1
SW-620 = test: Antiproliferative activity against human SW620 cells after 48 hrs by sulforhodamine B assay; conditions: SW-620, 48 h; outline: as §2
SNB-19 = test: Antiproliferative activity against human SNB19 cells after 48 hrs by sulforhodamine B assay; conditions: SNB-19, 48 h; outline: as §1
786-0 = test: Antiproliferative activity against human 786-0 cells after 48 hrs by sulforhodamine B assay; conditions: 786-0, 48 h; outline: as §1
K562 = test: Antiproliferative activity against human K562 cells after 48 hrs by sulforhodamine B assay; conditions: K562, 48 h; outline: as §1
[2] = Antiproliferative activity against human EKVX cells after 48 hrs by sulforhodamine B assay; outline: as §1
DU-145 = test: Antiproliferative activity against human DU145 cells after 48 hrs by sulforhodamine B assay; conditions: DU-145, 48 h; outline: as §1

In the case of `O=C(CCCn1c(=O)c2sc3ccccc3c2n2nnc(-c3ccccc3)c12)NCCc1c[nH]cn1`, the GI50 (HOP-62) is reported as 2.29 µM, the LC50 (HOP-62) is reported as over 100 µM and the TGI (HOP-62; read-out: pTGI (converted)) is reported as 5.25 µM. For the same compound, the GI50 (MDA-MB-435) was 1.48 µM, the LC50 (MDA-MB-435) was 6.31 µM and the TGI (MDA-MB-435; read-out: pTGI (converted)) was 3.09 µM. It also gave a GI50 (TK-10) of 2.14 µM, a TGI (TK-10; read-out: pTGI (converted)) of 3.98 µM and a GI50 (COLO 205) of 1.1 µM. The LC50 (COLO 205) was over 100 µM, the TGI (COLO 205; read-out: pTGI (converted)) was 4.79 µM and the GI50 (HT-29) was 1.35 µM. For the same compound, the LC50 (HT-29) was 7.41 µM, the TGI (HT-29; read-out: pTGI (converted)) was 3.16 µM and the LC50 (CCRF-CEM) was over 100 µM. It also gave a TGI (CCRF-CEM; read-out: pTGI (converted)) of over 100 µM, a GI50 [1] of 1.74 µM and a TGI ([1]; read-out: pTGI (converted)) of 4.07 µM. The GI50 (NCI-H522) was 1.05 µM, the LC50 (NCI-H522) was 81.3 µM and the TGI (NCI-H522; read-out: pTGI (converted)) was 11.7 µM. For the same compound, the GI50 (SK-MEL-28) was 1.74 µM, the LC50 (SK-MEL-28) was 5.89 µM and the TGI (SK-MEL-28; read-out: pTGI (converted)) was 3.24 µM. It also gave a GI50 (UACC-62) of 1.91 µM, an LC50 (concentration killing 50% of cells) (UACC-62) of 6.61 µM and a TGI (UACC-62; read-out: pTGI (converted)) of 3.55 µM. The GI50 (MOLT-4) was 1.17 µM, the GI50 (KM12) was 1.15 µM and the TGI (KM12; read-out: pTGI (converted)) was 2.82 µM. It also gave a GI50 (SF-539) of 0.661 µM, an LC50 (SF-539) of 5.75 µM and a TGI (SF-539; read-out: pTGI (converted)) of 2.19 µM. It also gave a GI50 (SN12C) of 0.269 µM, an LC50 (SN12C) of 5.13 µM and a TGI (SN12C; read-out: pTGI (converted)) of 1.86 µM. For the same compound, the GI50 (RXF 393) was 2.51 µM, the LC50 (RXF 393) was over 100 µM and the TGI (RXF 393; read-out: pTGI (converted)) was 5.01 µM. It also gave a GI50 (HCT-116) of 0.339 µM, an LC50 (HCT-116) of over 100 µM and a TGI (HCT-116; read-out: pTGI (converted)) of 1.66 µM. It also gave a GI50 (NCI/ADR-RES) of 3.24 µM, an LC50 (NCI/ADR-RES) of over 100 µM and a TGI (NCI/ADR-RES; read-out: pTGI (converted)) of over 100 µM. The GI50 (ACHN) was 1.66 µM, the LC50 (50% lethal concentration) (ACHN) was 5.5 µM and the TGI (ACHN; read-out: pTGI (converted)) was 3.02 µM. It also gave a CC50 (RPMI-8226) of over 100 µM, a GI50 (T47D) of 1.41 µM and an LC50 (T47D) of over 100 µM. It also gave a TGI (T47D; read-out: pTGI (converted)) of 4.47 µM, a GI50 (LOX IMVI) of 1.58 µM and a CC50 (LOX IMVI; read-out: pLC50 (the source's name) (converted)) of 5.37 µM. For the same compound, the TGI (LOX IMVI; read-out: pTGI (converted)) was 2.95 µM, the GI50 (SF-268) was 1.78 µM and the LC50 (SF-268) was 7.76 µM. The TGI (SF-268; read-out: pTGI (converted)) was 3.72 µM, the GI50 (UO-31) was 1.91 µM and the TGI (UO-31; read-out: pTGI (converted)) was 3.72 µM. For the same compound, the GI50 (NCI-H23) was 2.95 µM, the LC50 (NCI-H23) was over 100 µM and the TGI (NCI-H23; read-out: pTGI (converted)) was 11.7 µM. It also gave a GI50 (SW-620) of 0.407 µM, a GI50 (SNB-19) of 1.7 µM and an LC50 (SNB-19) of over 100 µM. It also gave a TGI (SNB-19; read-out: pTGI (converted)) of 5.01 µM, a GI50 (786-0) of 1.58 µM and a TGI (786-0; read-out: pTGI (converted)) of 3.55 µM. The GI50 (K562) was 0.437 µM, the GI50 [2] was 2.69 µM and the LC50 [2] was over 100 µM. For the same compound, the TGI ([2]; read-out: pTGI (converted)) was 8.71 µM, the GI50 (DU-145) was 1.55 µM and the LC50 (DU-145) was 5.75 µM. For the same compound, the TGI (DU-145; read-out: pTGI (converted)) was 2.95 µM.
